The test system of assay [1] is HepG2. Kind of assay: cells. The note with it: Homo sapiens, HepG2, 72 h.
For assay [2], the system named is MDA-MB-231. Kind of assay: cells. The note with it: Homo sapiens, MDA-MB-231, 72 h.
Assay [3] concerns the target Proto-oncogene tyrosine-protein kinase Src (Homo sapiens, UniProt P12931).
The subject of assay [4] is MDA-MB-231. The assay can be described thus: Antitumor activity against human MDA-MB-231 cells xenografted in SCID mouse assessed as tumor growth inhibition at 10 mg/kg/week, iv administered for 18 days measured every 3 days during compound dosing. The format is functional, organism-based. Put shortly:
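SCID mice (5–6 weeks) given subcutaneous injections of 5 ×10^6 MDA-MB-231 cells; at 150–200 mm3 tumors, randomized into 6 groups of 6; oral daily dosing (vehicle 25% PEG400 + 5% DMSO in sterile water), paclitaxel 10 mg/kg/week by tail vein; tumors measured every 3 days, volume = ab²/2; side effects monitored daily.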
(In general: In xenograft studies the graft and the host belong to different species.)

Assay [5] concerns MDA-MB-231. Kind of assay: Potency index, ratio of dasatinib IC50 to compound IC50 for human MDA-MB-231 cells. It counts as functional.
Assay [6] relates to MDA-MB-231. The assay can be described thus: Potency index, ratio of ponatinib IC50 to compound IC50 for human MDA-MB-231 cells. The format is functional.
In assay [7] the test system is MDA-MB-231. Kind of assay: Cell cycle arrest in human MDA-MB-231 cells assessed as accumulation at G0/G1 phase at 0.3 uM after 24 to 48 hrs by flow cytometric analysis. It counts as functional, cell-based. A general note: Flow cytometry measures light scatter and fluorescence of single cells or particles in a stream.
The test system of assay [8] is MDA-MB-231. Kind of assay: Antiproliferative activity against human MDA-MB-231 cells assessed as inhibition of colony formation at >0.01 uM after 12 days by crystal violet staining-based assay. The format is functional, cell-based. Put shortly: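 MDA-MB-231 cells plated at 5000 per well and treated the next day with vehicle or compound, medium refreshed every 4 days; after 12 days, colonies fixed in methanol, crystal violet stained and photographed.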

Assay [9] concerns MDA-MB-231. Kind of assay: Inhibition of ERK phosphorylation in human MDA-MB-231 cells at 0.001 to 1 uM after 20 hrs by Western blot analysis. The format is cell-based. In short, it runs like this:
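MDA-MB-231 cells exposed to a concentration series for 20 h at 37 °C, then washed in ice-cold saline and lysed in RIPA buffer with protease cocktail. Lysates were cleared at 12 000 rpm for 10 min at 4 °C and protein measured by Bradford. Equal protein was run on SDS-PAGE, transferred to PVDF and immunoblotted for phospho-proteins.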
(In general: A western blot detects proteins with antibodies after separation by electrophoresis.)

Assay [10] relates to MDA-MB-231. Kind of assay: Antiinvasive activity against human MDA-MB-231 cells at 0.1 uM after 24 hrs by transwell assay. The format is functional, cell-based.
The subject of assay [11] is MDA-MB-231. Kind of assay: Antitumor activity against human MDA-MB-231 cells xenografted in SCID mouse assessed as tumor growth inhibition at 40 mg/kg/day administered for 18 days measured every 3 days during compound dosing. The format is functional, organism-based.
The test system of assay [12] is MDA-MB-231. Kind of assay: Effect on AKT phosphorylation in human MDA-MB-231 cells at 0.001 to 1 uM after 20 hrs by Western blot analysis. It counts as cell-based. Put shortly:
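MDA-MB-231 cells exposed to a concentration series for 20 h at 37 °C, lysed in RIPA with protease inhibitor cocktail, cleared by centrifugation, protein quantified by Bradford, resolved by SDS-PAGE, transferred to PVDF and immunoblotted.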

Assay [13] has as its system MDA-MB-231. The assay can be described thus: Induction of apoptosis in human MDA-MB-231 cells assessed as early apoptotic cells at 0.3 uM after 48 hrs by annexin V-FITC/propidium iodide staining-based flow cytometric analysis (reference value: […]). The format is functional.
Assay [14] has as its system MDA-MB-231. The assay can be described thus: Induction of apoptosis in human MDA-MB-231 cells assessed as early apoptotic cells at 0.3 uM after 24 hrs by annexin V-FITC/propidium iodide staining-based flow cytometric analysis (reference value: 1.58%). The format is functional.
Assay [15] has as its system MDA-MB-231. The assay can be described thus: Induction of apoptosis in human MDA-MB-231 cells assessed as viable cells at 0.3 uM after 24 hrs by annexin V-FITC/propidium iodide staining-based flow cytometric analysis (reference value: 95.5%). The format is functional. As to conditions: MDA-MB-231, 24 h, read-out: Activity.
Assay [16] has as its system MDA-MB-231. Kind of assay: Induction of apoptosis in human MDA-MB-231 cells assessed as viable cells at 0.3 uM after 48 hrs by annexin V-FITC/propidium iodide staining-based flow cytometric analysis (reference value: 94.4%). It counts as functional. As to conditions: MDA-MB-231, 48 h, read-out: Activity.
Assay [17] deals with MDA-MB-231. The assay can be described thus: Induction of apoptosis in human MDA-MB-231 cells assessed as late apoptotic cells at 0.3 uM after 24 hrs by annexin V-FITC/propidium iodide staining-based flow cytometric analysis (reference value: 2.67%). The format is functional.
The test system of assay [18] is MDA-MB-231. Kind of assay: Induction of apoptosis in human MDA-MB-231 cells assessed as late apoptotic cells at 0.3 uM after 48 hrs by annexin V-FITC/propidium iodide staining-based flow cytometric analysis (reference value: 4.25%). It counts as functional.
Assay [19] concerns MDA-MB-231. The assay can be described thus: Antimigratory activity against human MDA-MB-231 cells at 0.03 to 0.3 uM after 20 hrs by wound healing assay. It counts as functional, cell-based. Put shortly:
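MDA-MB-231 monolayers grown to confluence, scratched with a sterile pipet tip, rinsed with saline, then kept in DMEM containing vehicle or compound; wound images taken after 20 h and analysed.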

pIC50: −log10 of the molar value. Activity calls are given as the source filed them. The rule behind the calls is not given here. A value given as a limit tells only on which side of the number the result lay.

Sequence of Proto-oncogene tyrosine-protein kinase Src (P12931 2-536 limits assumed): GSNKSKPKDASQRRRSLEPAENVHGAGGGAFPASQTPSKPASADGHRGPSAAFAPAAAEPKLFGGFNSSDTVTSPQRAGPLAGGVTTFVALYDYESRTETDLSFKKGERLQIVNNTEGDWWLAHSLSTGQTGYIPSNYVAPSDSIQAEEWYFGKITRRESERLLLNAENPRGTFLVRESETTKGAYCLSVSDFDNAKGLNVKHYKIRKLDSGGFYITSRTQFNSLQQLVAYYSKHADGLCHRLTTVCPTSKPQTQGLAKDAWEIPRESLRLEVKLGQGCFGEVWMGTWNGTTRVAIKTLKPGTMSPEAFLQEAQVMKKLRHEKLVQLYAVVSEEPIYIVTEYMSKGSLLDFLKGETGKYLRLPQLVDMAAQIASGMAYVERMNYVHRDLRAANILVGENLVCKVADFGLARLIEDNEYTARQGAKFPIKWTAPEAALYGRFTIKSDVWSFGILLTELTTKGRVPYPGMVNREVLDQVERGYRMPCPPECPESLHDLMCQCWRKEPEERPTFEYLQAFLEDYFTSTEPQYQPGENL

As to `Cc1ccc(C(=O)Nc2ccc(CN3CCN(C)CC3)c(C(F)(F)F)c2)cc1C#Cc1nn(C)c2ncnc(N)c12`, the results for the pIC50 in assay [1] and in [2] were less than 5.30 and 7.70, respectively.

Consider `CCn1nc(C#Cc2cc(C(=O)Nc3ccc(CN4CCN(C)CC4)c(C(F)(F)F)c3)ccc2O)c2c(N)ncnc21`, for which the pIC50 in assay [1] and in assay [2] was less than 5.30 throughout.

As for `Cc1ccc(C(=O)Nc2cccc(C(F)(F)F)c2)cc1C#Cc1nn(C(C)C)c2ncnc(N)c12`, the pIC50 in assay [1] was less than 5.30; in assay [2], 6.99.

Regarding `CCN1CCN(Cc2ccc(NC(=O)c3ccc(C)c(C#Cc4nn(C(C)C)c5ncnc(N)c45)c3)cc2C(F)(F)F)CC1`, the values for the pIC50 in [1], in assay [3] and in assay [2] were less than 5.30, 8.70 and 7.25, respectively.

As to `CCn1nc(C#Cc2cc(C(=O)Nc3ccc(CN4CCN(C)CC4)c(C(F)(F)F)c3)ccc2OC)c2c(N)ncnc21`, the pIC50 in assay [1] is 5.33; in assay [2], 6.49.

Turning to `CCn1nc(C#Cc2cc(C(=O)Nc3ccc(CN4CCN(C)CC4)c(C(F)(F)F)c3)ccc2C(C)C)c2c(N)ncnc21`, the pIC50 is less than 5.30 in assay [1], 5.85 in assay [3] and 5.91 in [2].

Turning to `CC(=O)O[C@H]1C(=O)[C@@]2(C)[C@H]([C@H](OC(=O)c3ccccc3)[C@]3(O)C[C@H](OC(=O)[C@H](O)[C@@H](NC(=O)c4ccccc4)c4ccccc4)C(C)=C1C3(C)C)[C@]1(OC(C)=O)CO[C@@H]1C[C@@H]2O`, the TGI result in [4] was “Active”.

As to `Cc1ccc(C(=O)Nc2ccc(CN3CCN(C)CC3)cc2)cc1C#Cc1nn(C(C)C)c2ncnc(N)c12`, the pIC50 is 5.33 in assay [1] and 6.57 in assay [2].

Consider `CCn1nc(C#Cc2cc(C(=O)Nc3ccc(CN4CCN(C)CC4)c(C(F)(F)F)c3)ccc2F)c2c(N)ncnc21`, for which the pIC50 is less than 5.30 in assay [1] and 5.76 in assay [2].

Consider `Cc1ccc(C(=O)Nc2ccc(CN3CCN(C)CC3)c(C(F)(F)F)c2)cc1C#Cc1nn(C2CCCC2)c2ncnc(N)c12`, for which the pIC50 is less than 5.30 in assay [1] and 7.19 in [2].

Consider `Cc1ccc(C(=O)Nc2ccc(CN3CCN(C)CC3)c(C(F)(F)F)c2)cc1C#Cc1nn(C2CCNCC2)c2ncnc(N)c12`, for which the pIC50 is less than 5.30 in assay [1] and 7.92 in [3].

As for `CCn1nc(C#Cc2cc(C(=O)Nc3ccc(CN4CCN(C)CC4)c(C(F)(F)F)c3)ccc2Cl)c2c(N)ncnc21`, the pIC50 in [1] is less than 5.30; in [2], 7.28.

Turning to `Cc1ccc(C(=O)Nc2ccc(CN3CCN(C)CC3)c(C(F)(F)F)c2)cc1C#Cc1nn(C(C)C)c2ncnc(N)c12`, the “Ratio IC50” value in assay [5] and in assay [6] was 2.5 in each case. The figures for the pIC50 in [1], in [3] and in assay [2] were less than 5.30, 8.70 and 7.16, respectively.

Consider `Cc1ccc(C(=O)Nc2ccc(CN3CCN(C)CC3)c(Cl)c2)cc1C#Cc1nn(C(C)C)c2ncnc(N)c12`, for which the results for the pIC50 in [1], in assay [3] and in [2] were 5.45, 8.70 and 7.24, respectively.

For the compound `Cc1ccc(C(=O)Nc2ccc(CN3CCN(C)CC3)c(C(F)(F)F)c2)cc1C#Cc1nn(C2CCC2)c2ncnc(N)c12`, the figures for the pIC50 in [1] and in [2] were less than 5.30 and 7.55, respectively.

Regarding `Cc1ccc(C(=O)Nc2ccc(CN3CCN(C)CC3)c(Br)c2)cc1C#Cc1nn(C(C)C)c2ncnc(N)c12`, the pIC50 in assay [1] was 5.74; in assay [3], 9.00; in assay [2] it was 7.40.

`CCn1nc(C#Cc2cccc(C(=O)Nc3ccc(CN4CCN(C)CC4)c(C(F)(F)F)c3)c2)c2c(N)ncnc21`: the pIC50 in assay [1] was less than 5.30; in [2] it was 7.62.

For the compound `Cc1ccc(C(=O)Nc2ccc(CN3CCN(C)CC3)c(C(F)(F)F)c2)cc1C#Cc1cnc2cccnn12` [PONATINIB], the values for the pIC50 in [1] and in assay [2] were less than 5.30 and 6.81, respectively.

Turning to `Cc1ccc(C(=O)Nc2ccc(CN3CCOCC3)c(C(F)(F)F)c2)cc1C#Cc1nn(C(C)C)c2ncnc(N)c12`, the pIC50 was less than 5.30 in assay [1], 7.68 in [3] and 5.82 in assay [2].

Regarding `C=CC(=O)N1CCC(n2nc(C#Cc3cc(C(=O)Nc4ccc(CN5CCN(C)CC5)c(C(F)(F)F)c4)ccc3C)c3c(N)ncnc32)CC1`, the pIC50 in assay [1] was less than 5.30; in assay [2] it was 7.85.

Turning to `Cc1nc(Nc2ncc(C(=O)Nc3c(C)cccc3Cl)s2)cc(N2CCN(CCO)CC2)n1.O` [DASATINIB], the result in assay [7], in assay [10] and in [19] was Active. Also, in assay [8], the inhibition result is “Active”. The pIC50 in assay [1] is less than 5.30; in assay [2] it was 6.75. Besides, the inhibition result in assay [9] is “inactive”. Moreover, the TGI entry in assay [11] is “Active”. In addition, the result in assay [12] was inactive. For the same compound, the Activity in assay [13] is recorded as 6.31%; in assay [14] it was 2.64%; in [17], 4.73%; in assay [18], 9.84%. The viability at 0.3 µM in assay [15] came out at 90.4%; in assay [16], 82.9%.

Take `Cc1ccc(C(=O)Nc2ccc(CN3CCN(C)CC3)c(C(F)(F)F)c2)cc1C#Cc1nn(C2CCN(C(=O)OC(C)(C)C)CC2)c2ncnc(N)c12`: the pIC50 is less than 5.30 in assay [1] and 6.84 in assay [2].

`CCc1ccc(C(=O)Nc2ccc(CN3CCN(C)CC3)c(C(F)(F)F)c2)cc1C#Cc1nn(CC)c2ncnc(N)c12`: the pIC50 in assay [1] is less than 5.30; in [2], 6.38.

`Cc1ccc(C(=O)Nc2ccc(CN3CCN(CCO)CC3)c(C(F)(F)F)c2)cc1C#Cc1nn(C(C)C)c2ncnc(N)c12`: the figures for the pIC50 in assay [1], in assay [3] and in assay [2] were 5.75, 8.40 and 7.30, respectively.

`COCn1nc(C#Cc2cc(C(=O)Nc3ccc(CN4CCN(C)CC4)c(C(F)(F)F)c3)ccc2C)c2c(N)ncnc21`: the values for the negative-log IC50 (pIC50) in assay [1] and in assay [2] were less than 5.30 and 7.29, respectively.

As a reminder, the pIC50 is −log10 of the IC50, conventionally taken in molar units.

These data come from ChEMBL document CHEMBL3425429.
